Assay results as given in ChEMBL document CHEMBL1143577, “Syntheses and biological activities of rebeccamycin analogues with uncommon sugars” (J Med Chem, 2005).
pIC50: −log10 of the molar value.

Legend:
K562 = experiment: Inhibitory concentration against […] leukemia cell line in MTS assay; type: functional, cell-based; conditions: Homo sapiens
In short: (§1)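 Cells grown in RPMI 1640 with 10% FBS, 1% nonessential amino acids, penicillin-streptomycin, 37 °C, 5% CO2. Exponentially growing cells were then exposed to a range of compound concentrations for 72 h. MTS (2 mg/mL) plus PMS (25 µM) was added for 3 h, and absorbance was read at 490 nm. IC50 came from dose-response curves of % growth versus untreated control.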

SW-620 = experiment: Inhibitory concentration against SW620 colorectal carcinoma cell line in MTS assay; type: functional, cell-based, Homo sapiens; in short: as §1

pIC50 (K562) | pIC50 (SW-620; Homo sapiens, SW-620) | pIC50 (SW-620; sw-620) | Structure (SMILES)
4.26 | < 4.00 | – | CC1OC(n2c3ccccc3c3c4c(c5c6ccccc6[nH]c5c32)C(=O)OC4=O)CC(N)C1O (stereo not drawn)
4.92 | 4.89 | – | CN1C(=O)c2c(c3c4ccccc4n(C4CC(O)C(O)C(CO)O4)c3c3[nH]c4ccccc4c23)C1=O (stereo not drawn)
< 4.00 | < 4.00 | – | CC1OC(n2c3ccccc3c3c4c(c5c6ccccc6[nH]c5c32)C(=O)N(N)C4=O)CC(O)C1O (stereo not drawn)
4.40 | < 4.00 | – | CN1C(=O)c2c(c3c4ccccc4[nH]c3c3[nH]c4ccccc4c23)C1=O
< 4.30 | < 4.30 | – | O=C1c2c(c3c4ccccc4n(C4OC(COCc5ccccc5)C(OCc5ccccc5)C(OCc5ccccc5)C4OCc4ccccc4)c3c3[nH]c4ccccc4c23)C(=O)N1CCCn1ccnc1 (stereo not drawn)
5.52 | 5.30 | – | CN1C(=O)c2c(c3c4ccccc4n(C4OC(CO)C(O)C(O)C4O)c3c3[nH]c4ccccc4c23)C1=O (stereo not drawn)
4.28 | 4.12 | – | CC1OC(n2c3ccccc3c3c4c(c5c6ccccc6[nH]c5c32)C(=O)OC4=O)CC(NCc2ccccc2)C1O (stereo not drawn)
5.40 | 5.70 | – | O=C1c2c(c3c4ccccc4n(C4OC(CO)C(O)C(O)C4O)c3c3[nH]c4ccccc4c23)C(=O)N1CCCn1ccnc1 (stereo not drawn)
4.47 | < 4.00 | – | CC1OC(n2c3ccccc3c3c4c(c5c6ccccc6[nH]c5c32)C(=O)N(C)C4=O)CC(NCc2ccccc2)C1O (stereo not drawn)
4.59 | 4.62 | – | CC1OC(n2c3ccccc3c3c4c(c5c6ccccc6[nH]c5c32)C(=O)N(C)C4=O)CC(O)C1O (stereo in doubt; 5)
– | – | 4.47 | CC1OC(n2c3ccccc3c3c4c(c5c6ccccc6[nH]c5c32)C(=O)N(C)C4=O)CC(O)C1O (stereo in doubt; 6)
5.22 | 5.40 | – | CO[C@H]1[C@H](O)[C@@H](O)[C@H](n2c3c(Cl)cccc3c3c4c(c5c6cccc(Cl)c6[nH]c5c32)C(=O)NC4=O)O[C@@H]1CO [REBECCAMYCIN]
